Active and inactive are the calls of the source. No cut-off for these calls is given here.
Tests used:
Liver [1] = experiment: Induction of basal oxygen consumption under nonphosphorylative conditions in rat liver mitochondria after 5 mins in presence of succinate; assay type: functional
How it was run: (§1)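 Glutamate/malate (10/5 mM) or succinate (5 mM) was the substrate, with compound 2.5–10 μM for 5 min (state 2). ADP was added (125 nmol glutamate/malate; 75 nmol succinate), then oligomycin 2 μg/mL, then FCCP 1 μM. RCR and ADP/O were calculated. Seven experiments.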

HepG2 [2] = experiment: Antioxidant activity in human HepG2 cells assessed as intracellular GSH content per ug of protein at 2.5 uM after 48 hrs by HPLC analysis (reference value: 17.81 nmol); assay type: functional
Liver [3] = experiment: Drug uptake in rat liver extra-mitochondria at 1 uM in presence of succinate/valinomycin by TPP+-based electrode assay; assay type: ADME, tissue-based
How it was run: (§2)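 TPP+-selective electrode with rat liver mitochondria (0.5 mg/mL) in 120 mM KCl, 10 mM HEPES pH 7.2, 1 mM EGTA at 37 °C with rotenone 1.5 μM. Five 1 μM additions calibrated the electrode, then succinate 10 mM was added, then valinomycin 0.2 μg/mL. The accumulation ratio assumed a matrix volume of ~0.5 μL/mg with a binding correction.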

[4] = Antioxidant activity assessed as DPPH radical scavenging activity measured every minute for 45 mins; assay type: functional
How it was run: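 DPPH• ethanolic solution diluted to absorbance 0.72 ± 0.02 at 515 nm. Ethanolic test solutions (50–500 μM) were added in triplicate and read at 515 nm. Inhibition was taken against an ethanol blank (100% radical), and IC50 was read from dose–response curves.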

HepG2 [5] = experiment: Antioxidant activity in human HepG2 cells assessed as reduction in FeSO4-induced cell toxicity at 2.5 uM preincubated for 1 hr followed by FeSO4 addition for 48 hrs by SRB assay; assay type: functional, cell-based
How it was run: (§3)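 HepG2 cells, grown in high-glucose DMEM with 10% FBS at 37 °C and 5% CO2, seeded at 2 × 10^4 cells/500 μL. Cells were preincubated with compound, then given 250 μM FeSO4 or 250 μM H2O2. Cell mass was read by SRB (fixed, stained, OD 540 nm) as % of untreated control. Four independent experiments.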

Liver [6] = experiment: Induction of membrane hyperpolarization in rat liver mitochondria assessed as change in repolarization potential at 2.5 uM; assay type: functional
How it was run: (§4)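 Safranine (5 μM) fluorescence (ex 495/em 586 nm) at 25 °C. Rat liver mitochondria (0.5 mg/2 mL) were in 200 mM sucrose, 1 mM KH2PO4, 10 mM Tris pH 7.4, 10 μM EGTA with glutamate/malate or succinate, after 5 min with 2.5–10 μM. ADP 25 nmol depolarised, then FCCP 1 μM was added. A valinomycin calibration in K+-free medium was used, five experiments.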

Liver [7] = experiment: Increase in oligomycin-inhibited respiration in rat liver mitochondria after 5 mins in presence of glutamate/malate; assay type: functional; how it was run: as §1
Liver [8] = experiment: Inhibition of ADP-induced membrane depolarization in succinate energized rat liver mitochondria at 5 uM preincubated for 5 mins followed by ADP addition measured by safranine-based spectrofluorometric analysis; assay type: functional, tissue-based; how it was run: as §4
HepG2 [9] = experiment: Antioxidant activity in human HepG2 cells assessed as reduction in H2O2-induced cell toxicity at 2.5 uM preincubated for 1 hr followed by H2O2 addition for 48 hrs by SRB assay; assay type: functional, cell-based; how it was run: as §3
HepG2 [10] = experiment: Cytotoxicity against human HepG2 cells assessed as depletion of intracellular GSH content at 2.5 uM after 48 hrs by HPLC analysis; assay type: cell-based; conditions: hepg2, 48 h
How it was run: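 HepG2 cells (4 × 10^5 per 100 mm dish) were incubated 48 h, collected and stored at −80 °C in PBS. Reduced GSH was measured by reverse-phase HPLC with detection at 515 nm and expressed as nmol GSH/μg protein. Four experiments.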

Liver [11] = experiment: Induction of basal respiration in rat liver mitochondria measured 5 mins after ADP phosphorylation in presence of succinate; assay type: functional; how it was run: as §1
Liver [12] = experiment: Decrease in oxidative phosphorylation efficiency in rat liver mitochondria assessed as reduction in coupling between ATP systhesis and oxygen consumption after 5 mins in presence of succinate; assay type: functional; how it was run: as §1
[13] = Lipophilicity of compound in Ag/AgCl-NaCl containing PET membrane assessed as tranfer potential at pH 7; assay type: physicochemical
How it was run: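 Transfer across a liquid–liquid interface on a microporous PET membrane, with 1,6-dichlorohexane organic phase containing BTPPATPBCl. A gelled 2 mM BTPPACl + 2 mM NaCl reference was used, with 10 mM Tris-HCl pH 7.0 aqueous electrolyte.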

Liver [14] = experiment: Decrease in oxidative phosphorylation efficiency in rat liver mitochondria assessed as reduction in respiratory control ratio after 5 mins in presence of glutamate/malate; assay type: functional; how it was run: as §1
Liver [15] = experiment: Induction of basal respiration in rat liver mitochondria measured 5 mins after ADP phosphorylation in presence of glutamate/malate; assay type: functional; how it was run: as §1
[16] = Redox potential of compound in Ag/AgCl-NaCl containing phosphate buffer at 0.1 mM at pH 7.4 by cyclic voltammetric analysis
How it was run: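 Voltammetry used a glassy carbon working electrode, Pt counter and Ag/AgCl reference. Compound was at 0.1 mM final (10 mM ethanolic stock) in pH 7.4 potassium phosphate electrolyte.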

Liver [17] = experiment: Induction of basal oxygen consumption under nonphosphorylative conditions in rat liver mitochondria after 5 mins in presence of glutamate/malate; assay type: functional; how it was run: as §1
Liver [18] = experiment: Induction of ADP-stimulated respiration in rat liver mitochondria after 5 mins in presence of succinate; assay type: functional; how it was run: as §1
HepG2 [19] = experiment: Cytotoxicity against human HepG2 cells assessed as mitochondrial depolarization at 2.5 uM after 48 hrs TMRM-staining based epifluorescence microscopic analysis; assay type: cell-based; conditions: hepg2, 48 h
How it was run: (§5)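 HepG2 cells on coverslips (8 × 10^4 cells/2 mL) were treated 48 h. In the last 30 min, cells were stained with TMRM (100 nM) and Hoechst 33342 (1 μg/mL) in HBSS pH 7.4 at 37 °C in the dark. Live cells were imaged by fluorescence microscopy, four random fields per well, three experiments.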

[20] = Induction of mPTP in energized rat liver mitochondria at 2.5 to 10 uM after 5 mins in presence of succinate by spectrophotometric analysis
Liver [21] = experiment: Induction of ADP-stimulated respiration in rat liver mitochondria after 5 mins in presence of glutamate/malate; assay type: functional; how it was run: as §1
Liver [22] = experiment: Increase in oligomycin-inhibited respiration in rat liver mitochondria after 5 mins in presence of succinate; assay type: functional; how it was run: as §1
Liver [23] = experiment: Antioxidant activity in rat liver mitochondria assessed as inhibition of ADP/FeSO4-induced lipid peroxidation at 5 uM preincubated for 5 mins followed by ADP/FeSO4 addition; assay type: functional
How it was run: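 Rat liver mitochondria (2 mg) in 100 mM KCl, 10 mM Tris-HCl pH 7.6, with glutamate/malate (5/2.5 mM) at 37 °C. After 5 min with compound (5 μM), peroxidation was started with ADP/0.1 mM FeSO4. The lag phase of O2 consumption was measured by Clark electrode and expressed as % of control. Six experiments.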

HepG2 [24] = experiment: Cytotoxicity against human HepG2 cells assessed as chromatin condensation at 2.5 uM after 48 hrs Hoechst 33342-staining based epifluorescence microscopic analysis; assay type: cell-based; conditions: hepg2, 48 h; how it was run: as §5
Liver [25] = experiment: Ratio of drug level in rat liver intra-mitochondria to extra-mitochondria at 1 uM in presence of succinate/valinomycin by TPP+-based electrode assay; assay type: ADME, tissue-based; how it was run: as §2
Rattus norvegicus = species on record: Rattus norvegicus; experiment: Inhibition of mPTP in energized rat liver mitochondria at 2.5 to 10 uM after 5 mins in presence of succinate by spectrophotometric analysis
Liver [26] = experiment: Decrease in oxidative phosphorylation efficiency in rat liver mitochondria assessed as reduction in coupling between ATP systhesis and oxygen consumption after 5 mins in presence of glutamate/malate; assay type: functional; how it was run: as §1
[27] = Antioxidant activity assessed as ABTS radical scavenging activity measured each minute for 15 mins by spectrophotometric analysis; assay type: functional
How it was run: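 ABTS•+ generated from 7 mM ABTS plus potassium persulfate, held 16 h dark at room temperature, then diluted in ethanol to absorbance 0.72 ± 0.02. Ethanolic test solutions (10–500 μM) were added to radical solution in triplicate. Inhibition was taken against an ethanol blank (100% radical), and IC50 was read from dose–response curves.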

Liver [28] = experiment: Drug uptake in rat liver intra-mitochondria at 1 uM in presence of succinate/valinomycin by TPP+-based electrode assay; assay type: ADME, tissue-based; how it was run: as §2
HepG2 [29] = experiment: Cytotoxicity against human HepG2 cells assessed as reduction in cell density at >2.5 uM after 48 hrs by SRB assay; assay type: cell-based; conditions: hepg2, 48 h
[30] = Antioxidant activity assessed as GO radical scavenging activity measured for 30 mins in absence of light; assay type: functional
How it was run: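 Ethanolic GO• (5 mM stock) diluted to absorbance 1.00 ± 0.02 at 428 nm. Test solutions (5–75 μM in ethanol) were added in triplicate and read at 428 nm at room temperature. Inhibition was taken against an ethanol blank (100% radical).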

For `CS(=O)(=O)[O-].O=C(/C=C/c1ccc(O)c(O)c1)NCCCCCCCCCC[P+](c1ccccc1)(c1ccccc1)c1ccccc1`, the Activity (Liver [1]) was “Dose-dependent effect”, the Activity (HepG2 [2]) was 20.85 nmol and the Drug uptake (Liver [3]) was 1.9 µM. The IC50 [4] was 25.9 µM, the inhibition (HepG2 [5]) was “Active” and the Activity (Liver [6]) was 10 mV. For the same compound, the Activity (Liver [7]) was “Dose-dependent effect”, the inhibition (Liver [8]) was “Active” and the inhibition (HepG2 [9]) was “Active”. The Activity (HepG2 [10]) was “Non-Toxic”, the Activity (Liver [11]) was “Dose-dependent effect” and the Activity (Liver [12]) was “Dose-dependent effect”. For the same compound, the Activity [13] was 0.291 V, the Activity (Liver [14]) was “Dose-dependent effect” and the Activity (Liver [15]) was “Dose-dependent effect”. The Activity [16] was 0.174 V, the Activity (Liver [17]) was “Dose-dependent effect” and the Activity (Liver [18]) was “Dose-dependent effect”. The Activity (HepG2 [19]) was “Non-Toxic”, the Activity [20] was “Non-Toxic” and the Activity (Liver [21]) was “Dose-dependent effect”. The Activity (Liver [22]) was “Dose-dependent effect”, the inhibition (Liver [23]) was “Active” and the Activity (HepG2 [24]) was “Non-Toxic”. The Ratio (Liver [25]) was 2700, the inhibition (Rattus norvegicus) was “Active” and the Activity (Liver [26]) was “Dose-dependent effect”. The IC50 [27] was 23.5 µM, the Drug uptake (Liver [28]) was 4.7 mM and the Activity (HepG2 [29]) was “Toxic”. It also gave an IC50 [30] of 2.7 µM.
